We go through five molecules from article PMC4104214 (Nuclear medicine and biology, 2014).

The structures appear in SMILES notation. A value given as a limit tells only on which side of the number the result lay.

Data set [1] has as its target T1, MAGL (Mus musculus, UniProt O35678).
T1 sequence (O35678 1-303): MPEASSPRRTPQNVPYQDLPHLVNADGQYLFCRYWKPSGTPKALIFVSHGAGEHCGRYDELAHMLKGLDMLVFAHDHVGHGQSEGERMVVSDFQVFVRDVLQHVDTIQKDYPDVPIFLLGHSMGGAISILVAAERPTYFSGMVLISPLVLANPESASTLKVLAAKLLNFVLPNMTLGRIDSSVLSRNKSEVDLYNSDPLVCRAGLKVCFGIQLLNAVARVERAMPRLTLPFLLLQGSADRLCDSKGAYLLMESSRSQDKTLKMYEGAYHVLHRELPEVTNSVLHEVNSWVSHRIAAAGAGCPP
Kind of data set: Ex vivo whole brain uptake and pharmacological blocking in mice. On the set-up: species or system mouse (male C57BL/6). The settings on record: for whole brain uptake: conscious mice, iv tail vein, 2 and 40 min post injection. The procedure, abridged:
(§1)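 They were killed at 2 and 40 min. The blocking group got matching unlabeled inhibitor (2.0 mg/kg ip, 5% DMSO/5% Tween80 saline) 30 min before and was killed at 40 min. Trunk blood and whole brain were weighed and gamma-counted, decay-corrected to injection. Results given as SUV, mean ± SD, Student t-test.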

Data set [2] relates to MAGL. Kind of data set: Ex vivo blood radioactivity retention and pharmacological blocking in mice. The arrangement: species or system mouse (male C57BL/6). The procedure, abridged:
as §1

For the next data set, the system named is hMAGL. The following applies: read-out: hMAGL IC50; human enzyme; cited from earlier work.
A further data set deals with hFAAH. The following applies: read-out: hFAAH IC50; human enzyme; cited from earlier work.
The target of data set [3] is T2, MAGL (Rattus norvegicus, UniProt Q8R431).
T2 sequence (Q8R431 1-303): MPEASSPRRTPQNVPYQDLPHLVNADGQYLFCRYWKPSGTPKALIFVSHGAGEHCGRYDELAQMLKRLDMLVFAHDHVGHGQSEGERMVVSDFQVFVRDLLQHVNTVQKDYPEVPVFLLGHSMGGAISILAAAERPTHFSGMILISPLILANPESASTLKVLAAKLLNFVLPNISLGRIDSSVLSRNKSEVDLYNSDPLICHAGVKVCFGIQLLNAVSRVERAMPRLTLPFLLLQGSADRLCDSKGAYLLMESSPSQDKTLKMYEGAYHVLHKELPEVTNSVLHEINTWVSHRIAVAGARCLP
Kind of data set: Ex vivo brain uptake and pharmacological blocking in rats. The arrangement: species or system rat (male Sprague-Dawley). The procedure, abridged: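 Restrained conscious male Sprague-Dawley rats (330–370 g, n = 4/group) received 28–34 MBq of tracer (208 GBq/μmol) in 0.3 mL 5% Tween80 buffered saline via warm-water-dilated tail vein. They were decapitated at 2 and 40 min. The blocking group was pretreated with unlabeled inhibitor (2 mg/kg ip, 5% DMSO/5% Tween80 saline) and killed at 40 min. Cortex, cerebellum, hypothalamus and rest of brain were weighed and gamma-counted, decay-corrected against dose standards. Injected dose was corrected for tail residue.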

Take `O=[11C](N1CCC(C(c2ccc3c(c2)OCO3)c2ccc3c(c2)OCO3)CC1)n1cncn1` [[^11C]18]: the whole brain uptake at MAGL [1] is 0.65–0.82 SUV. Moreover, at MAGL [1] (mice, unlabeled inhibitor 2 mg/kg ip 30 min before radiotracer, 40 min post injection, p < 0.05), the “reduction of brain retention in blocked group” value was 42%. In addition, the “specific to non-specific binding ratio” value on MAGL [1] (mouse brain, estimated from 42% reduction in blocked group) is recorded as 0.71. Also, the retention in blood in the data set on MAGL [2] (iv tail vein, 2 and 40 min post injection) was 1.1–1.5 SUV. In the data set on MAGL [2] (unlabeled inhibitor 2 mg/kg ip 30 min before radiotracer, 40 min post injection), the “reduction of blood binding upon pharmacological blockade” value turned out to be 71%.
Broadly, the IC50 is the midpoint of a concentration-inhibition curve. Consider `O=C(N1CCC(C(c2ccc3c(c2)OCO3)c2ccc3c(c2)OCO3)CC1)n1cncn1` [compound 18], for which the IC50 with hMAGL is 0.36 nM; in the data set on hFAAH, 4800 nM.
With `O=C(N1CCN(C(c2ccccc2)c2ccccc2)CC1)n1nnc2ccccc21` [compound 12], in the data set with hFAAH, the IC50 is 562 nM.
`O=[11C](OC(C(F)(F)F)C(F)(F)F)N1CCC(C(O)(c2ccc3c(c2)OCO3)c2ccc3c(c2)OCO3)CC1` [[^11C]7]: the brain radioactivity uptake at MAGL [3] (conscious rats, iv tail vein, 2 and 40 min post injection, brain regions) is 0.44–0.71 SUV. Besides, the “blocking of brain uptake by pretreatment with unlabeled inhibitor” value on MAGL [3] (rats, unlabeled 7 2 mg/kg ip before radiotracer, 40 min post injection) is reported as “not blocked by pretreatment with unlabeled 7”. The whole brain uptake at MAGL [1] is 0.34–0.67 SUV. Besides, the “attenuation of brain uptake by pretreatment with unlabeled compound” value at MAGL [1] (mice, unlabeled inhibitor 2 mg/kg ip 30 min before radiotracer, 40 min post injection) was “not significantly attenuated”.
In the case of `O=C(OC(C(F)(F)F)C(F)(F)F)N1CCC(C(O)(c2ccc3c(c2)OCO3)c2ccc3c(c2)OCO3)CC1` [compound 7], the IC50 with hMAGL was 5.9 nM; in the data set on hFAAH, > 50000 nM.
